# In ChEMBL document CHEMBL2016552, “Pyrazine-based Syk kinase inhibitors” (Bioorg Med Chem Lett, 2012):
# Columns and labels:
# [1] = biological target: Tyrosine-protein kinase SYK (Homo sapiens, UniProt P43405); test: Inhibition of human recombinant […] using poly-GT as substrate and [33P]ATP after 40 mins by beta counting
# LAD2 [2] = test: Inhibition of IgE-mediated human LAD2 cell degranulation assessed as beta-hexosaminidase release using p-nitrophenyl-N-acetyl-D-glucosamide as substrate at 1 uM preincubated for 30 mins measured 90 mins after substrate addition by spectrophotometric analysis; format: functional
# How it was run: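 LAD2 mast cells sensitised overnight (37°, 5% CO2) in StemPro-34 with 2 mM glutamine and 100 ng/ml SCF plus 100 ng/ml biotin-IgE. Cells washed into release buffer (0.025% BSA), 10,000/well, compound 30 min, then streptavidin 125 ng/ml for 30 min. Supernatants and freeze-thaw lysates incubated with 1 mM substrate (citrate, pH 4.5) 90 min at 37°C. Stopped with 0.4 M glycine pH 10.0; A405 read.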
# LAD2 [3] = test: Inhibition of IgE-mediated human LAD2 cell degranulation assessed as beta-hexosaminidase release using p-nitrophenyl-N-acetyl-D-glucosamide as substrate preincubated for 30 mins measured 90 mins after substrate addition by spectrophotometric analysis
# [4] = Apparent permeability across basolateral to apical side in human Caco2 cells; format: ADME, cell-based; details: Caco-2
# [5] = biological target: Macrophage colony-stimulating factor 1 receptor (Homo sapiens) (UniProt P07333); details: 1 uM
# [6] = biological target: Protein-tyrosine kinase 2-beta (Homo sapiens) (UniProt Q14289); details: 1 uM
# [7] = biological target: Tyrosine-protein kinase Fgr (Homo sapiens) (UniProt P09769); details: 1 uM
# [8] = biological target: T1, Tyrosine-protein kinase Lyn (Homo sapiens, UniProt P07948); details: 1 uM
# Target sequence in this assay (P07948 2-512 limits assumed): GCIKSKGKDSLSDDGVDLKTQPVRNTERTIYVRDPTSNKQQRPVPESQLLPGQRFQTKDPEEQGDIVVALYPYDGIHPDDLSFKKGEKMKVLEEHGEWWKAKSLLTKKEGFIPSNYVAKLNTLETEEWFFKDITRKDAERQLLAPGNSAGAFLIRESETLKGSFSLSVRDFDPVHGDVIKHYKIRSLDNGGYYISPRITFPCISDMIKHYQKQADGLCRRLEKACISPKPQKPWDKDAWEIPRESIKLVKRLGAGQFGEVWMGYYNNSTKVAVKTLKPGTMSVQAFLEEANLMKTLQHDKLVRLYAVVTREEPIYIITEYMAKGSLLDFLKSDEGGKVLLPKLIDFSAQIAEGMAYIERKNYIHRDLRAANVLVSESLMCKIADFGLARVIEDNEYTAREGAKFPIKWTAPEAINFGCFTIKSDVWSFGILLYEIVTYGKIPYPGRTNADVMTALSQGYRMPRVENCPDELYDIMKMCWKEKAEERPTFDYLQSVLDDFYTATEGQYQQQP
# [9] = Aqueous solubility of the compound at pH 7.4; format: physicochemical
# [10] = biological target: Fibroblast growth factor receptor 3 (Homo sapiens) (UniProt P22607); details: 1 uM
# [11] = biological target: Ribosomal protein S6 kinase alpha-6 (Homo sapiens) (UniProt Q9UK32); details: 1 uM
# Ribosomal protein S6 kinase alpha-6 (Homo sapiens), sequence (Q9UK32 whole entry): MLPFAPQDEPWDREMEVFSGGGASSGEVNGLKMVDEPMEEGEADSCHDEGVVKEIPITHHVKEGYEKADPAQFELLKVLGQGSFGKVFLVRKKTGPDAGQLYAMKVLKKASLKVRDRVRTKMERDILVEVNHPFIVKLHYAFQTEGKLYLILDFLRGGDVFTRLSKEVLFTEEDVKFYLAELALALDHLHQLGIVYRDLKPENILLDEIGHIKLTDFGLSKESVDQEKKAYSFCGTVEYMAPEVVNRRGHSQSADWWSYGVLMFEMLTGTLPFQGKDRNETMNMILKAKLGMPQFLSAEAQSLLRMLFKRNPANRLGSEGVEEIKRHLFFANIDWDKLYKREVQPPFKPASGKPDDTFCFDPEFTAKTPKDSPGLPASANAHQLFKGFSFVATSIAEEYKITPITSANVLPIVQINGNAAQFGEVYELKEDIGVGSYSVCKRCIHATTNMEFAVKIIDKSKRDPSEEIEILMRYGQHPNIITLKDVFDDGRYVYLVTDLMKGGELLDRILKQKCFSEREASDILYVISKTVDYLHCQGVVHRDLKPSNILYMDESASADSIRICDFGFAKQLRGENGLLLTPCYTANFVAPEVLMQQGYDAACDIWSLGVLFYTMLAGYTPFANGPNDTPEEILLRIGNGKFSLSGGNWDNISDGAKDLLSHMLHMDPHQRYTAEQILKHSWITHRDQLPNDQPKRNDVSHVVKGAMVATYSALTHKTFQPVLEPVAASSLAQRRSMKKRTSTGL
# [12] = biological target: Calcium/calmodulin-dependent protein kinase type II subunit delta (Homo sapiens) (UniProt Q13557); details: 1 uM
# [13] = biological target: Aurora kinase A (Homo sapiens) (UniProt O14965); details: 1 uM
# [14] = biological target: Protein kinase C beta type (Homo sapiens) (UniProt P05771); details: 1 uM
# [15] = biological target: Serine/threonine-protein kinase pim-1 (Homo sapiens) (UniProt P11309); details: 1 uM
# [16] = Apparent permeability across apical to basolateral side in human Caco2 cells; format: ADME, cell-based; details: Caco-2
# [17] = biological target: Tyrosine-protein kinase Lck (Homo sapiens) (UniProt P06239); details: 1 uM
# Tyrosine-protein kinase Lck (Homo sapiens), sequence (P06239 2-509 limits assumed): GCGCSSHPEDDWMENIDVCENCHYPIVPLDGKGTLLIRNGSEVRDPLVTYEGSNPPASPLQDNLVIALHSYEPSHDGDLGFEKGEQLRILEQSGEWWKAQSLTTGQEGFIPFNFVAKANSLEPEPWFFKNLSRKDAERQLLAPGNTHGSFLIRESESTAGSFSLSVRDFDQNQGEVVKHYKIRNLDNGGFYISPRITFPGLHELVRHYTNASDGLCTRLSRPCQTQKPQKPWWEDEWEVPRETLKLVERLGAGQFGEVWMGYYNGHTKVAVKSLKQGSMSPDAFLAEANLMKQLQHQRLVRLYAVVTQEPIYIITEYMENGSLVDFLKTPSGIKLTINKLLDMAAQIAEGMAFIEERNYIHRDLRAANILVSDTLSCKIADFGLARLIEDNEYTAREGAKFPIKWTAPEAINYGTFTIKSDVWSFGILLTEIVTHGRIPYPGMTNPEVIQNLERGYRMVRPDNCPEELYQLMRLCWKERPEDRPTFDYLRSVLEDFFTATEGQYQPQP
# [18] = biological target: Mitogen-activated protein kinase 10 (Homo sapiens) (UniProt P53779); details: 1 uM
# Mitogen-activated protein kinase 10 (Homo sapiens), sequence (P53779 whole entry): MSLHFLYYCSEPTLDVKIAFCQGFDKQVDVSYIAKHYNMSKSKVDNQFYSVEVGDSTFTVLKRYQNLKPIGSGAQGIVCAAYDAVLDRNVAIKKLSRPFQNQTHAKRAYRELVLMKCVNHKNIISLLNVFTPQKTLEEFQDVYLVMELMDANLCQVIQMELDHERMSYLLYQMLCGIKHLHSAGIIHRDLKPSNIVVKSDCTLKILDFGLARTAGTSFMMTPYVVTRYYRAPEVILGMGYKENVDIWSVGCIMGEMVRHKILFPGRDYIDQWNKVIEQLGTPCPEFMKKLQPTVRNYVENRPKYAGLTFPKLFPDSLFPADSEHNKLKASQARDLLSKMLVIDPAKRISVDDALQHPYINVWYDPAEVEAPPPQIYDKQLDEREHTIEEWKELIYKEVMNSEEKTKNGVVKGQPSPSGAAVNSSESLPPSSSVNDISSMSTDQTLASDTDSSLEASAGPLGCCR
# [19] = biological target: Receptor-type tyrosine-protein kinase FLT3 (Homo sapiens) (UniProt P36888); details: 1 uM
# [20] = biological target: Tyrosine-protein kinase receptor UFO (Homo sapiens) (UniProt P30530); details: 1 uM
# [21] = biological target: T1, Tyrosine-protein kinase Lyn; test: Inhibition of human Lyn
# Target sequence in this assay (P07948 whole entry): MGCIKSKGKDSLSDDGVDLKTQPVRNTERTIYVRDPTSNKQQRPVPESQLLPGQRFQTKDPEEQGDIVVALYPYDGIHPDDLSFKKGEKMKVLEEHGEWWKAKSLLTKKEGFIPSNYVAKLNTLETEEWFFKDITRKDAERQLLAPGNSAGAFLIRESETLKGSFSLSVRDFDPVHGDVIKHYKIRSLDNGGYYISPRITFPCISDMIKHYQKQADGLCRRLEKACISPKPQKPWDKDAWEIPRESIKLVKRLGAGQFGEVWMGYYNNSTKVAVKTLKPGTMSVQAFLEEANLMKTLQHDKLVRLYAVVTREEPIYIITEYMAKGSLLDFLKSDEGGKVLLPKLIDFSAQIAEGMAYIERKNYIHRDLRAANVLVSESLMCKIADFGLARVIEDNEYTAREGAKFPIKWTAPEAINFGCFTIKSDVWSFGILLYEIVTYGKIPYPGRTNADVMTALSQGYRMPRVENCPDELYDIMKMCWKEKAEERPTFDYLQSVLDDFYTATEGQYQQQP
# [22] = biological target: Focal adhesion kinase 1 (Homo sapiens) (UniProt Q05397); details: 1 uM
# [23] = biological target: Tyrosine-protein kinase ITK/TSK (Homo sapiens) (UniProt Q08881); details: 1 uM
# [24] = biological target: Proto-oncogene tyrosine-protein kinase receptor Ret (Homo sapiens) (UniProt P07949); details: 1 uM
# [25] = biological target: Serine/threonine-protein kinase Chk1 (Homo sapiens) (UniProt O14757); details: 1 uM
# [26] = biological target: Vascular endothelial growth factor receptor 1 (Homo sapiens) (UniProt P17948); details: 1 uM
# [27] = biological target: Glycogen synthase kinase-3 alpha (Homo sapiens) (UniProt P49840); details: 1 uM
# [28] = biological target: ALK tyrosine kinase receptor (Homo sapiens) (UniProt Q9UM73); details: 1 uM
# CHO = test: Cytotoxicity against CHO cells; format: cell-based, Cricetulus griseus; details: chinese hamster
# [29] = Lipophilicity, log D of the compound at pH 7.4; format: physicochemical; details: buffer
# [30] = biological target: Tyrosine-protein kinase BTK (Homo sapiens) (UniProt Q06187); details: 1 uM
# [31] = biological target: 3-phosphoinositide-dependent protein kinase 1 (Homo sapiens) (UniProt O15530); details: 1 uM
# [32] = biological target: MAP kinase-activated protein kinase 5 (Homo sapiens) (UniProt Q8IW41); details: 1 uM
# [33] = biological target: Inhibitor of nuclear factor kappa-B kinase subunit beta (Homo sapiens) (UniProt O14920); details: 1 uM
# [34] = biological target: Protein kinase C gamma type (Homo sapiens) (UniProt P05129); details: 1 uM
# [35] = biological target: Casein kinase I isoform delta (Homo sapiens) (UniProt P48730); details: 1 uM
# [36] = biological target: Protein kinase C epsilon type (Homo sapiens) (UniProt Q02156); details: 1 uM
# [37] = biological target: Cyclin-dependent kinase 1/cyclin B1 (Homo sapiens) (UniProt P06493+P14635); details: 1 uM
# Cyclin-dependent kinase 1/cyclin B1 (Homo sapiens), sequence (P06493 whole entry, looked up): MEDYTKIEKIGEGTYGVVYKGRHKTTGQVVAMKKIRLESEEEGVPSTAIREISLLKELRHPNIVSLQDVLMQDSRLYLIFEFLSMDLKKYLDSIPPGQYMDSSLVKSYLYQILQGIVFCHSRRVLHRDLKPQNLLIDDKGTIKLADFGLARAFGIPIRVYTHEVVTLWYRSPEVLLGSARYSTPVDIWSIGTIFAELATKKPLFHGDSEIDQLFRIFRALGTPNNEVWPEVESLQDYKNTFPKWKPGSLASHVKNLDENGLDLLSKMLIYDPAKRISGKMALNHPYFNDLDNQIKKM
# Cyclin-dependent kinase 1/cyclin B1 (Homo sapiens), sequence (P14635 whole entry, looked up): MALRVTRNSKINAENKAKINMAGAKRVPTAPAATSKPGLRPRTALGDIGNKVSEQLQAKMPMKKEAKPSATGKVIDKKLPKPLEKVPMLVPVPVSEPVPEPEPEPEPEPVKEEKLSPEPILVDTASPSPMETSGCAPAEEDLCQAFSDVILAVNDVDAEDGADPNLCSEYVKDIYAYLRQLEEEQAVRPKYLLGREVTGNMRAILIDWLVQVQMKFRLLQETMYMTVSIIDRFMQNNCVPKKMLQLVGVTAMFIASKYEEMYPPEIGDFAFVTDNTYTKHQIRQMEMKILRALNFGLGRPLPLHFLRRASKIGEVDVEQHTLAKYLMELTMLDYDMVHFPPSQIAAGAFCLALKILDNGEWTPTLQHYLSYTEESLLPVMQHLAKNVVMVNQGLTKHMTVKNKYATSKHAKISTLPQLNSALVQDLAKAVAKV
# [38] = biological target: Tyrosine-protein kinase JAK2 (Homo sapiens) (UniProt O60674); details: 1 uM
# [39] = biological target: Tyrosine-protein kinase Fyn (Homo sapiens) (UniProt P06241); details: 1 uM
# [40] = biological target: Rho-associated protein kinase 2 (Homo sapiens) (UniProt O75116); details: 1 uM
# [41] = biological target: Mitogen-activated protein kinase kinase kinase 7 (TAK1) (Homo sapiens) (UniProt O43318); details: 1 uM
# [42] = biological target: Hepatocyte growth factor receptor (Homo sapiens) (UniProt P08581); details: 1 uM
# [43] = biological target: Glycogen synthase kinase-3 beta (Homo sapiens) (UniProt P49841); details: 1 uM
# [44] = biological target: Dual specificity mitogen-activated protein kinase kinase 6 (Homo sapiens) (UniProt P52564); details: 1 uM
# [45] = biological target: Tyrosine-protein kinase Yes (Homo sapiens) (UniProt P07947); details: 1 uM
# [46] = biological target: Tyrosine-protein kinase ZAP-70 (Homo sapiens) (UniProt P43403); details: 1 uM
# [47] = biological target: Proto-oncogene tyrosine-protein kinase Src (Homo sapiens) (UniProt P12931); details: 1 uM
# Proto-oncogene tyrosine-protein kinase Src (Homo sapiens), sequence (P12931 2-536 limits assumed): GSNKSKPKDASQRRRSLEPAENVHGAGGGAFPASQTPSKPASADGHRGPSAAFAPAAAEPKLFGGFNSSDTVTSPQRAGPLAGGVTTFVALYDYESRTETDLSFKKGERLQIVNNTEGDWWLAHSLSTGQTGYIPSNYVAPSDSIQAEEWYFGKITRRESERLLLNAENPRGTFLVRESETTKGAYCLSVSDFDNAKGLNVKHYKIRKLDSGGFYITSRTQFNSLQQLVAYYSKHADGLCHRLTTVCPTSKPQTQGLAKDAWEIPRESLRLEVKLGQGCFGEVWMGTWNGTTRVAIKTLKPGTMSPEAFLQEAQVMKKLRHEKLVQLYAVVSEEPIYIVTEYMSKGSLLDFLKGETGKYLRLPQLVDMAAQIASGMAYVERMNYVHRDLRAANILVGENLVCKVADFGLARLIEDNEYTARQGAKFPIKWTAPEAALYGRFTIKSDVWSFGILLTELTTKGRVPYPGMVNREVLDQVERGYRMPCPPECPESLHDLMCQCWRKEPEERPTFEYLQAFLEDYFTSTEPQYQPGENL
# [48] = biological target: Tyrosine-protein kinase HCK (Homo sapiens) (UniProt P08631); details: 1 uM
# [49] = biological target: Tyrosine-protein kinase JAK3 (Homo sapiens) (UniProt P52333); details: 1 uM
# [50] = biological target: High affinity nerve growth factor receptor (Homo sapiens) (UniProt P04629); details: 1 uM
smiles,measurement,setting,value
CS(=O)(=O)Nc1cccc(-c2cnc(N)c(C(=O)N3CCC(O)CC3)n2)c1,IC50,[1],> 50 µM
CC(C)(NC(=O)c1nc(-c2cccc3cn[nH]c23)cnc1N)C1CCNCC1,inhibition at 1 µM,LAD2 [2],48%
COc1cncc(-c2cccc(-c3cnc(N)c(C(=O)NC(C)(C)C4CCNCC4)n3)c2)c1,inhibition at 1 µM,LAD2 [2],65%
CC(C)(NC(=O)c1nc(-c2ccc3c(c2)NC(=O)C3)cnc1N)C1CCNCC1,inhibition at 1 µM,LAD2 [2],10%
Cn1cc(-c2cccc(-c3cnc(N)c(C(=O)NC(C)(C)C4CCNCC4)n3)c2)cn1,IC50,LAD2 [3],0.55 µM
Nc1ncc(-c2ccc3cn[nH]c3c2)nc1C(=O)N[C@H]1C2CC3CC1C[C@](O)(C3)C2,IC50,LAD2 [3],0.4 µM
CC(C)(NC(=O)c1nc(-c2cccc(-c3ccc(N)nc3)c2)cnc1N)C1CCNCC1,Papp B→A,[4],23.8 nm/s
same,IC50,LAD2 [3],0.56 µM
CC(C)(NC(=O)c1nc(-c2ccc3cn[nH]c3c2)cnc1N)C1CCNCC1,IC50,LAD2 [3],0.86 µM
Cn1cc(-c2cccc(-c3cnc(N)c(C(=O)N[C@H]4C5CC6CC4C[C@@](O)(C6)C5)n3)c2)cn1,inhibition,[5],> 50%
same,inhibition,[6],< 50%
same,inhibition,[7],> 50%
same,inhibition,[8],> 50%
same,solubility,[9],0.025 mg/mL
same,inhibition,[10],> 50%
same,inhibition,[11],> 50%
same,inhibition,[12],< 50%
same,inhibition,[13],> 50%
same,inhibition,[14],< 50%
same,inhibition,[15],> 50%
same,Papp A→B,[16],280 nm/s
same,inhibition,[17],> 50%
same,inhibition,[18],< 50%
same,inhibition,[19],> 50%
same,Papp B→A,[4],130 nm/s
same,inhibition,[20],> 50%
same,IC50,[21],0.325 µM
same,inhibition,[22],< 50%
same,inhibition,[23],< 50%
same,inhibition,[24],> 50%
same,inhibition,[25],< 50%
same,inhibition,[26],> 50%
same,IC50,LAD2 [3],0.09 µM
same,inhibition,[27],> 50%
same,inhibition,[28],> 50%
same,Activity,CHO,Non-toxic
same,logD,[29],1.5
same,inhibition,[30],< 50%
same,inhibition,[31],< 50%
same,inhibition,[32],< 50%
same,inhibition,[33],< 50%
same,inhibition,[34],< 50%
same,inhibition,[35],< 50%
same,IC50,[1],0.04 µM
same,inhibition,[36],< 50%
same,inhibition,[37],> 50%
same,inhibition,[38],> 50%
same,inhibition,[39],> 50%
same,inhibition,[40],< 50%
same,inhibition,[41],< 50%
same,inhibition,[42],< 50%
same,inhibition,[43],< 50%
same,inhibition,[44],< 50%
same,inhibition,[45],> 50%
same,inhibition,[46],< 50%
same,inhibition,[47],> 50%
same,inhibition,[48],> 50%
same,inhibition,[49],> 50%
same,inhibition,[50],> 50%
COc1cccc(-c2cnc(N)c(C(=O)NC(C)(C)C3CCNCC3)n2)c1,IC50,LAD2 [3],1.96 µM
Nc1ncc(-c2cccc(-c3cnn(CC(F)(F)F)c3)c2)nc1C(=O)N[C@H]1C2CC3CC1C[C@@](O)(C3)C2,IC50,LAD2 [3],0.14 µM
NC(=O)Cn1cc(-c2cccc(-c3cnc(N)c(C(=O)N[C@H]4C5CC6CC4C[C@@](O)(C6)C5)n3)c2)cn1,IC50,LAD2 [3],0.16 µM
CCCn1cc(-c2cccc(-c3cnc(N)c(C(=O)N[C@H]4C5CC6CC4C[C@@](O)(C6)C5)n3)c2)cn1,IC50,LAD2 [3],0.17 µM
Cn1cc(-c2cccc(-c3cnc(N)c(C(=O)N[C@H]4C5CC6CC4C[C@](O)(C6)C5)n3)c2)cn1,IC50,LAD2 [3],0.12 µM
same,IC50,[1],0.02 µM
CC(C)(NC(=O)c1nc(-c2cccc(OC(F)(F)F)c2)cnc1N)C1CCNCC1,IC50,LAD2 [3],1.1 µM
COc1cc(-c2cnn(C)c2)cc(-c2cnc(N)c(C(=O)N[C@H]3C4CC5CC3C[C@@](O)(C5)C4)n2)c1,IC50,LAD2 [3],0.14 µM
Nc1ncc(-c2cccc(-c3cnn(CC(=O)O)c3)c2)nc1C(=O)N[C@H]1C2CC3CC1C[C@@](O)(C3)C2,inhibition at 1 µM,LAD2 [2],43%
Nc1ncc(-c2cccc(-c3cnn(CCO)c3)c2)nc1C(=O)N[C@H]1C2CC3CC1C[C@](O)(C3)C2,IC50,LAD2 [3],0.14 µM
Cc1cc(-c2cnn(C)c2)cc(-c2cnc(N)c(C(=O)N[C@H]3C4CC5CC3C[C@@](O)(C5)C4)n2)c1,IC50,LAD2 [3],0.15 µM
CCn1cc(-c2cccc(-c3cnc(N)c(C(=O)N[C@H]4C5CC6CC4C[C@](O)(C6)C5)n3)c2)cn1,IC50,LAD2 [3],0.18 µM
Nc1ncc(-c2cccc(-c3cn[nH]c3)c2)nc1C(=O)N[C@H]1C2CC3CC1C[C@@](O)(C3)C2,IC50,LAD2 [3],0.1 µM
COCCn1cc(-c2cccc(-c3cnc(N)c(C(=O)N[C@H]4C5CC6CC4C[C@@](O)(C6)C5)n3)c2)cn1,IC50,LAD2 [3],0.18 µM
CCn1cc(-c2cccc(-c3cnc(N)c(C(=O)N[C@H]4C5CC6CC4C[C@@](O)(C6)C5)n3)c2)cn1,IC50,LAD2 [3],0.11 µM
CC(C)n1cc(-c2cccc(-c3cnc(N)c(C(=O)N[C@H]4C5CC6CC4C[C@@](O)(C6)C5)n3)c2)cn1,IC50,LAD2 [3],0.22 µM
Nc1ncc(-c2ccc3cn[nH]c3c2)nc1C(=O)N[C@H]1C2CC3CC1C[C@@](O)(C3)C2,IC50,LAD2 [3],0.12 µM
Nc1ccc(-c2cccc(-c3cnc(N)c(C(=O)N[C@H]4C5CC6CC4C[C@@](O)(C6)C5)n3)c2)cn1,IC50,LAD2 [3],0.18 µM
Nc1ncc(-c2cccc(-c3cnn(CCO)c3)c2)nc1C(=O)N[C@H]1C2CC3CC1C[C@@](O)(C3)C2,IC50,LAD2 [3],0.12 µM
NCCn1cc(-c2cccc(-c3cnc(N)c(C(=O)N[C@H]4C5CC6CC4C[C@@](O)(C6)C5)n3)c2)cn1,IC50,LAD2 [3],1 µM
